From ChEMBL document CHEMBL1138831, “Computer-assisted design of selective imidazole inhibitors for cytochrome p450 enzymes” (J Med Chem, 2004)

Experiments:
[1] = biological target: T1, Camphor 5-monooxygenase (Pseudomonas putida, UniProt P00183); assay: Inhibition of wild type cytochrome P450cam expressed in Escherichia coli
T1 sequence (P00183 whole entry): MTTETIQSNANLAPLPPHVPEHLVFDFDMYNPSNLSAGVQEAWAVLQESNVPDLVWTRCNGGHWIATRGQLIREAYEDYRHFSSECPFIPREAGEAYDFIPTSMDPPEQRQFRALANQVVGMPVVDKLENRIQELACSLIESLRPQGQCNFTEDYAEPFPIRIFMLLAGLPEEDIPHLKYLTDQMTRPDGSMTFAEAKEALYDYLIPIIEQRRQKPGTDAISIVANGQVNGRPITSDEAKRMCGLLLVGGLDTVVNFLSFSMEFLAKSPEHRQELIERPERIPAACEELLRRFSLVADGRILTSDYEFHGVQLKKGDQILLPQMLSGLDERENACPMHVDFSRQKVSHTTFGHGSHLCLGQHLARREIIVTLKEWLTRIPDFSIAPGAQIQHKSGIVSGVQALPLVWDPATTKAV

[2] = biological target: T1, Camphor 5-monooxygenase; assay: Inhibition of wild type cytochrome P450cam expressed in Escherichia coli at 1 mM
Procedure, shortened: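 Camphor-depleted enzyme in 100 mM potassium phosphate, with inhibitor at 1 mM added in DMSO (≤3% of volume). Incubated 15 min at 20 °C, then quenched with CH2Cl2 containing 2 mM β-thujone internal standard. Turnover was taken from the GC product/starting-material ratio and expressed as percent inhibition.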

[3] = biological target: T2, Camphor 5-monooxygenase (Pseudomonas putida, UniProt P00183, L244A); assay: Inhibition of L244A mutant cytochrome P450cam expressed in Escherichia coli
Procedure, shortened: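 Camphor-depleted enzyme at 20 nM in 100 mM potassium phosphate, with inhibitor at varying amounts added in DMSO (≤3% of volume). Incubated 15 min at 20 °C, then quenched with CH2Cl2 containing 2 mM β-thujone internal standard. Product/starting-material ratio was measured by GC to give turnover, and IC50 was fitted with a Langmuir isotherm.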

[4] = biological target: T1, Camphor 5-monooxygenase; assay: Binding constant for wild type cytochrome P450cam expressed in Escherichia coli; conditions: read-out: Ks
Procedure, shortened: (§1)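 Camphor stripped from the enzyme by two elutions with 100 mM sodium phosphate over a size-exclusion column, leaving low-spin water-bound heme. 0.5 μM protein in 100 mM potassium phosphate at 37 °C, measured by difference UV spectroscopy. The 416 nm trough to 424 nm peak absorbance difference was fitted by nonlinear regression to ΔA = ΔAmax[I]/(Ks+[I]).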

[5] = biological target: T2, Camphor 5-monooxygenase; assay: Binding constant for L244A mutant cytochrome P450cam expressed in Escherichia coli; conditions: read-out: Ks; procedure, shortened: as §1

| Structure (SMILES) | IC50 [1] [nM] | inhibition at 1000 µM [2] [%] | IC50 [3] [µM] | other results |
| --- | --- | --- | --- | --- |
| c1ccc(Cn2ccnc2)cc1 [BENZYLIMIDAZOLE] | 16000 | – | – | – |
| c1ccc(Cn2cncc2C2CC2)cc1 | – | 30 | 41 | – |
| CCCc1cncn1CC1CC1 | – | 60 | 36 | – |
| CC(C)(C)Cc1cncn1C1CC1 | – | 80 | 129 | – |
| CC(=O)N1CCN(c2ccc(OC[C@@H]3CO[C@@](Cn4ccnc4)(c4ccc(Cl)cc4Cl)O3)cc2)CC1 [KETOCONAZOLE] | – | – | – | Kd [4]: 500 nM; Kd [5]: 600 nM |
| CCC(CC)Cn1ccnc1 | 800 | – | – | – |
| c1cn(CC2CC2)cn1 | 4000 | – | – | – |
| c1cn(CC2CCCCC2)cn1 | 1500 | – | – | – |
| CC(C)Cc1cncn1CC1CC1 | – | 20 | 10.1 | – |
| CCCc1cncn1C1CCCC1 | – | 60 | 6.5 | – |
